From ChEMBL document CHEMBL4393692, “Thiazolidinone/thiazole based hybrids - New class of antitrypanosomal agents” (Eur J Med Chem, 2019)

Legend:
[1] = system: Trypanosoma brucei gambiense; assay: Antitrypanosomal activity against bloodstream form of Trypanosoma brucei gambiense Feo reduction in parasite growth after 72 hrs by resazurin dye based fluorescence assay; format: functional, organism-based
Method in brief: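 Bloodstream parasites cultured in HMI9 with 10% FCS at 37°C under 5% CO2. Log-phase cells harvested at 3000xg, plated at 10^5 cells/ml with dilutions from 10 down to 0.625 µg/ml (DMSO stocks) for 72 h. Resazurin added at 45 µM final, fluorescence read after a further 4 h. Inhibition vs DMSO control. IC50 from dose-response curve, mean ± SD of three independent experiments.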

[2] = Selectivity index, ratio of IC50 for human AB943 cells to IC50 of bloodstream form of Trypanosoma brucei gambiense Feo; format: toxicity; conditions: read-out: Ratio IC50
Method in brief: (§1)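 Human primary fibroblasts grown in RPMI with 25 mM HEPES pH 7.3 and 10% FCS, 37°C, 5% CO2. After trypsinisation, seeded at 5000 cells/well and incubated 24 h. Then washed and exposed to two-fold drug dilutions, final DMSO below 1%, for 5 days. Resazurin added, fluorescence read (ex 530/em 590 nm) after 4 h. Growth inhibition vs DMSO control. SI = IC50 fibroblast / IC50 T. b. gambiense.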

[3] = Cytotoxicity against human AB943 cells assessed as reduction in cell viability after 5 days resazurin dye based fluorescence assay; conditions: 120 h; method in brief: as §1

IC50 [1] [µM] | Structure (SMILES) | selectivity ratio [2] | IC50 [3] [µM]
3 | CCc1nn2c(/C=N/N=c3\scc(-c4ccccc4)n3-c3ccc(O)cc3)c(-c3ccccc3)nc2s1 | – | –
4.4 | C=CCSc1nn2c(/C=N/N=C3/NC(=O)C(C)S3)c(-c3ccccc3)nc2s1 (stereo unspecified) | – | –
2.3 | O=[N+]([O-])c1ccc(-c2[nH]c3ccccc3c2/C=N/Nc2nc(-c3ccc(Br)cc3)cs2)cc1 | > 40 | > 96.5
1.5 | CCc1nn2c(/C=N/N=C3\SC(C)C(=O)N3c3ccc(O)cc3)c(-c3ccc(Br)cc3)nc2s1 (stereo unspecified) | – | –
1.5 | CCc1nn2c(/C=N/N=C3\SC(CC)C(=O)N3c3ccc(O)cc3)c(-c3ccc(Br)cc3)nc2s1 (stereo unspecified) | – | –
1.52 | Clc1ccc(-c2[nH]c3ccccc3c2/C=N/Nc2nc(-c3ccc(Br)cc3)cs2)cc1 | – | –
9.2 | CCc1nn2c(/C=N/N=c3/[nH]c(-c4ccc([N+](=O)[O-])cc4)cs3)c(-c3ccc(Br)cc3)nc2s1 | – | –
> 20 | CCc1nn2c(/C=N/N=C3/NC(=O)C(CC)S3)c(-c3ccc([N+](=O)[O-])cc3)nc2s1 (stereo unspecified) | – | –
0.14 | CCC1S/C(=N\N=C\c2c(-c3ccc([N+](=O)[O-])cc3)[nH]c3ccccc23)N(c2ccc(O)cc2)C1=O (stereo unspecified) | 60 | 8.6
9.2 | CCOC(=O)CSc1nn2c(/C=N/N=C3/NC(=O)C(CC)S3)c(-c3ccccc3)nc2s1 (stereo unspecified) | – | –
27.2 | C=CCSc1nn2cc(-c3ccccc3)nc2s1 | – | –
6 | O=[N+]([O-])c1ccc(-c2[nH]c3ccccc3c2/C=N/Nc2nc(-c3ccccc3)cs2)cc1 | – | –
> 20 | C=CCSc1nn2c(/C=N/N=C3/NC(=O)C(CC(=O)O)S3)c(-c3ccccc3)nc2s1 (stereo unspecified) | – | –
1 | CCOC(=O)c1s/c(=N\N=C\c2c(-c3ccc(Br)cc3)nc3sc(CC)nn23)n(-c2ccc(O)cc2)c1C | – | –
> 30 | CCOC(=O)CSc1nn2cc(-c3ccccc3)nc2s1 | – | –
0.631 | C=CCSc1nn2c(/C=N/N=c3\sc(C(=O)OCC)c(C)n3-c3ccc(O)cc3)c(-c3ccccc3)nc2s1 | > 130 | > 80
4.7 | CC1S/C(=N\N=C\c2c(-c3ccc([N+](=O)[O-])cc3)[nH]c3ccccc23)NC1=O (stereo unspecified) | – | –
0.38 | CC(=O)OCCC1S/C(=N\N=C\c2c(-c3ccc(Cl)cc3)[nH]c3ccccc23)N(c2ccc(O)cc2)C1=O (stereo unspecified) | > 240 | > 90
0.66 | CCOC(=O)c1s/c(=N\N=C\c2c(-c3ccc([N+](=O)[O-])cc3)[nH]c3ccccc23)n(-c2ccc(O)cc2)c1C | 127 | 82.9
> 40 | CCc1nn2c(C=O)c(-c3ccccc3)nc2s1 | – | –
1.42 | CCC1S/C(=N\N=C\c2c(-c3ccc(Cl)cc3)[nH]c3ccccc23)NC1=O (stereo unspecified) | – | –
1.49 | O=C1N/C(=N/N=C/c2c(-c3ccc(Cl)cc3)[nH]c3ccccc23)SC1CCO (stereo unspecified) | 7 | 8.96
1.5 | O=[N+]([O-])c1ccc(-c2[nH]c3ccccc3c2/C=N/N=c2\scc(-c3ccc([N+](=O)[O-])cc3)n2-c2ccc(O)cc2)cc1 | – | –
7.4 | CCOC(=O)c1s/c(=N\N=C\c2c(-c3ccc(Br)cc3)nc3sc(CC)nn23)[nH]c1C | – | –
2.6 | CCc1nn2c(/C=N/N=c3\scc(-c4ccc([N+](=O)[O-])cc4)n3-c3ccc(O)cc3)c(-c3ccc([N+](=O)[O-])cc3)nc2s1 | – | –
13.8 | CCc1nn2c(/C=N/N=C3/NC(=O)C(CC)S3)c(-c3ccc(Br)cc3)nc2s1 (stereo unspecified) | – | –

IC50 [1] [µM] | Structure (SMILES) | selectivity ratio [2] | IC50 [3] [µM]
7.31 | O=C1CS/C(=N\N=C\c2c(-c3ccc(Cl)cc3)[nH]c3ccccc23)N1Cc1ccco1 | – | –
0.476 | CCc1nn2c(/C=N/N=c3\scc(-c4ccc(Br)cc4)n3-c3ccc(O)cc3)c(-c3ccc(Br)cc3)nc2s1 | > 150 | > 70
10.3 | CCc1nn2c(/C=N/N=c3/[nH]c(-c4ccc([N+](=O)[O-])cc4)cs3)c(-c3ccccc3)nc2s1 | – | –
0.74 | CCOC(=O)c1sc(N/N=C/c2c(-c3ccc([N+](=O)[O-])cc3)[nH]c3ccccc23)nc1C | – | –
0.23 | O=C1CS/C(=N\N=C\c2c(-c3ccccc3)[nH]c3ccccc23)N1 | 57 | 13.2
1.2 | CCc1nn2c(/C=N/N=c3/[nH]c(-c4ccc(Br)cc4)cs3)c(-c3ccc([N+](=O)[O-])cc3)nc2s1 | > 70 | > 90
11.1 | CCc1nn2c(/C=N/N=C3\SC(CCOC(C)=O)C(=O)N3c3ccc(O)cc3)c(-c3ccc([N+](=O)[O-])cc3)nc2s1 (stereo unspecified) | – | –
2.6 | CCc1nn2c(/C=N/NC(=S)Nc3ccc(O)cc3)c(-c3ccccc3)nc2s1 | – | –
14.8 | CCc1nn2c(/C=N/NC(=S)Nc3ccc(O)cc3)c(-c3ccc([N+](=O)[O-])cc3)nc2s1 | – | –
> 25 | CCc1nn2c(/C=N/NC(N)=S)c(-c3ccc([N+](=O)[O-])cc3)nc2s1 | – | –
0.652 | C=CCSc1nn2c(/C=N/N=c3/[nH]c(C)c(C(=O)OCC)s3)c(-c3ccccc3)nc2s1 | 7 | 4.33
> 20 | CCOC(=O)c1s/c(=N\N=C\c2c(-c3ccc([N+](=O)[O-])cc3)nc3sc(CC)nn23)[nH]c1C | – | –
1.59 | CC(=O)OCCC1S/C(=N\N=C\c2c(-c3ccc(Cl)cc3)[nH]c3ccccc23)N(Cc2ccco2)C1=O (stereo unspecified) | – | –
1.4 | O=C1C(CCO)S/C(=N\N=C\c2c(-c3ccc(Cl)cc3)[nH]c3ccccc23)N1Cc1ccco1 (stereo unspecified) | 4 | 6.23
0.594 | CCc1nn2c(/C=N/N=c3\scc(-c4ccc(Br)cc4)n3-c3ccc(O)cc3)c(-c3ccc([N+](=O)[O-])cc3)nc2s1 | – | –
0.745 | CCOC(=O)c1s/c(=N\N=C\c2c(-c3ccccc3)nc3sc(CC)nn23)n(-c2ccc(O)cc2)c1C | 69 | 51.5
> 25 | CCc1nn2c(/C=N/NC(N)=S)c(-c3ccc(Br)cc3)nc2s1 | – | –
2.7 | CCc1nn2c(/C=N/N=C3\SC(CCOC(C)=O)C(=O)N3c3ccc(O)cc3)c(-c3ccccc3)nc2s1 (stereo unspecified) | – | –
3.7 | CCc1nn2c(/C=N/N=C3/NC(=O)C(CC)S3)c(-c3ccccc3)nc2s1 (stereo unspecified) | – | –
> 20 | C=CCSc1nn2c(/C=N/N=C3\SCC(=O)N3c3ccc(O)cc3)c(-c3ccccc3)nc2s1 | – | –
4.4 | CCc1nn2c(/C=N/N=c3/[nH]c(-c4ccc([N+](=O)[O-])cc4)cs3)c(-c3ccc([N+](=O)[O-])cc3)nc2s1 | – | –
4.8 | CCc1nn2c(/C=N/N=C3\SC(C)C(=O)N3c3ccc(O)cc3)c(-c3ccccc3)nc2s1 (stereo unspecified) | – | –
6.1 | C=CCSc1nn2c(/C=N/NC(N)=S)c(-c3ccccc3)nc2s1 | – | –
20.6 | C=CCSc1nn2c(/C=N/N=C3/NC(=O)C(CC)S3)c(-c3ccccc3)nc2s1 (stereo unspecified) | – | –
> 40 | CCc1nn2cc(-c3ccccc3)nc2s1 | – | –
1.5 | CCC1S/C(=N\N=C\c2c(-c3ccc(Br)cc3)[nH]c3ccccc23)NC1=O (stereo unspecified) | – | –

IC50 [1] [µM] | Structure (SMILES) | selectivity ratio [2] | IC50 [3] [µM]
9.2 | CCc1nn2c(/C=N/N=C3\SCC(=O)N3c3ccc(O)cc3)c(-c3ccccc3)nc2s1 | – | –
> 50 | C=CCSc1nn2c(/C=N/NC(=S)Nc3ccc(O)cc3)c(-c3ccccc3)nc2s1 | – | –
3.34 | O=C1N/C(=N/N=C/c2c(-c3ccc(Br)cc3)[nH]c3ccccc23)SC1CCO (stereo unspecified) | – | –
> 20 | C=CCSc1nn2c(/C=N/N=C3\SC(C)C(=O)N3c3ccc(O)cc3)c(-c3ccccc3)nc2s1 (stereo unspecified) | – | –
6.2 | CCC1S/C(=N\N=C\c2c(-c3ccc([N+](=O)[O-])cc3)[nH]c3ccccc23)NC1=O (stereo unspecified) | – | –
1.34 | CC(=O)OCCC1S/C(=N\N=C\c2c(-c3ccc(Cl)cc3)[nH]c3ccccc23)NC1=O (stereo unspecified) | – | –
1.36 | CC(=O)OCCC1S/C(=N\N=C\c2c(-c3ccc(Br)cc3)[nH]c3ccccc23)NC1=O (stereo unspecified) | – | –
20.9 | CCc1nn2c(/C=N/NC(N)=S)c(-c3ccccc3)nc2s1 | – | –
1.35 | CC1S/C(=N\N=C\c2c(-c3ccc(Br)cc3)[nH]c3ccccc23)NC1=O (stereo unspecified) | – | –
3.9 | CCOC(=O)CSc1nn2c(/C=N/N=C3/NC(=O)C(C)S3)c(-c3ccccc3)nc2s1 (stereo unspecified) | – | –
3.9 | C=CCSc1nn2c(/C=N/N=C3/NC(=O)CS3)c(-c3ccccc3)nc2s1 | – | –
> 25 | CCc1nn2c(/C=N/N=C3/NC(=O)C(C)S3)c(-c3ccccc3)nc2s1 (stereo unspecified) | – | –
1.17 | CC1S/C(=N\N=C\c2c(-c3ccc(Cl)cc3)[nH]c3ccccc23)N(c2ccc(O)cc2)C1=O (stereo unspecified) | – | –
9.5 | CCc1nn2c(/C=N/N=C3/NC(=O)C(C)S3)c(-c3ccc(Br)cc3)nc2s1 (stereo unspecified) | – | –
3.2 | CCc1nn2c(/C=N/N=C3/NC(=O)C(CCOC(C)=O)S3)c(-c3ccc(Br)cc3)nc2s1 (stereo unspecified) | – | –
1.71 | CC1S/C(=N\N=C\c2c(-c3ccc(Cl)cc3)[nH]c3ccccc23)N(Cc2ccco2)C1=O (stereo unspecified) | – | –
> 20 | CCc1nn2c(/C=N/N=C3\SC(CC)C(=O)N3c3ccc(O)cc3)c(-c3ccccc3)nc2s1 (stereo unspecified) | – | –
16.2 | CCc1nn2c(/C=N/N=C3/NC(=O)C(CCOC(C)=O)S3)c(-c3ccc([N+](=O)[O-])cc3)nc2s1 (stereo unspecified) | – | –
1.5 | CCc1nn2c(/C=N/NC(=S)Nc3ccc(O)cc3)c(-c3ccc(Br)cc3)nc2s1 | – | –
11.8 | CCc1nn2c(/C=N/N=C3/NC(=O)C(CCOC(C)=O)S3)c(-c3ccccc3)nc2s1 (stereo unspecified) | – | –
1.71 | CCC1S/C(=N\N=C\c2c(-c3ccc(Cl)cc3)[nH]c3ccccc23)N(Cc2ccco2)C1=O (stereo unspecified) | – | –
23.4 | C=CCSc1nn2c(C=O)c(-c3ccccc3)nc2s1 | – | –
2.7 | CCOC(=O)c1s/c(=N\N=C\c2c(-c3ccccc3)nc3sc(CC)nn23)[nH]c1C | – | –
1 | C=CCSc1nn2c(/C=N/N=C3\SC(CCOC(C)=O)C(=O)N3c3ccc(O)cc3)c(-c3ccccc3)nc2s1 (stereo unspecified) | – | –
18 | CCc1nn2c(/C=N/N=C3/NC(=O)CS3)c(-c3ccccc3)nc2s1 | – | –
